{"source": "ChEMBL document CHEMBL4342456", "about": "“Preventing Morphine-Seeking Behavior through the Re-Engineering of Vincamine's Biological Activity” (J Med Chem, 2020)", "key": {"Cannabinoid receptor 2": {"molecular_target": "Cannabinoid receptor 2 (Homo sapiens, UniProt P34972)", "sequence (P34972 whole entry)": "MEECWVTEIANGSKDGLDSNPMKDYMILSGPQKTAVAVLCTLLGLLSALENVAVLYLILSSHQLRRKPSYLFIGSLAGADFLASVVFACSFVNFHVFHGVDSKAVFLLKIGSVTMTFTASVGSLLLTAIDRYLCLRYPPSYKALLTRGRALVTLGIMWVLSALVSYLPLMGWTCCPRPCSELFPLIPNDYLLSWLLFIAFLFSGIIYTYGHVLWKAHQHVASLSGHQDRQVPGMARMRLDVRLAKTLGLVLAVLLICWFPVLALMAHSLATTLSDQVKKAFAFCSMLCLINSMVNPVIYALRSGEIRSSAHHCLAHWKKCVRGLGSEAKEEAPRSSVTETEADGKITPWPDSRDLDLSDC", "assay": "(§1) Antagonist activity at human Gi/o-coupled CNR2 expressed in CHOK1 cells assessed as inhibition in CP55940-induced beta-arrestin 2 recruitment at 20 uM incubated for 30 mins followed by CP55940 addition and measured after 90 or 180 mins by pathhunter beta-arrestin assay relative to control", "format": "cell-based", "how_it_was_run": "(§2)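 PathHunter beta-arrestin recruitment, antagonist mode, run at DiscoverX. Cells seeded and held at 37 °C, then preincubated with test sample for 30 min at 37 °C or room temperature (1% vehicle). Agonist then added at EC80 for 90 or 180 min. IC50 comes from concentration–response runs in the same format.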"}, "[1]": {"assay": "Stability of compound in pH 2.0 HCl aqueous solution assessed as parent compound remaining at 0.025 mmol measured after 24 hrs", "format": "physicochemical", "conditions": "read-out: Stability", "how_it_was_run": "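Acid stability: compound held 24 h at 37 °C in acidic aqueous media at pH 2.0 or pH 4.88. Percent recovery of parent compound was measured.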"}, "Orexin receptor type 2": {"molecular_target": "T1, Orexin receptor type 2 (Homo sapiens, UniProt O43614)", "T1 sequence (O43614 whole entry)": "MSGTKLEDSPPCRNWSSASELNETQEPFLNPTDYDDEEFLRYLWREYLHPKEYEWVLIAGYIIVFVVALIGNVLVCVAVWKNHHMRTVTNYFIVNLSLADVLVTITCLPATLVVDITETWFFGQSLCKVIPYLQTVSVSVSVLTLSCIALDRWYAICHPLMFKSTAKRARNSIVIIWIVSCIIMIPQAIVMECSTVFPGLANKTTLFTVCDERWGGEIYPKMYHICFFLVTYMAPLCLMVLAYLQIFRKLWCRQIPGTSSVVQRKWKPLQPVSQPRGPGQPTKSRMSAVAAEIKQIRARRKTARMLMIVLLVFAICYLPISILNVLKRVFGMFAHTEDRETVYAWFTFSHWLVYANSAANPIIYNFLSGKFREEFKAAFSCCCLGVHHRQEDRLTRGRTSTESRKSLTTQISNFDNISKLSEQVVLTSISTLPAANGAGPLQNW", "assay": "Antagonist activity at human Gq-coupled HCRTR2 expressed in CHOK1 cells assessed as inhibition in Orexin A-induced beta-arrestin 2 recruitment incubated for 30 mins followed by Orexin A addition and measured after 90 or 180 mins by pathhunter beta-arrestin assay", "format": "cell-based", "how_it_was_run": "as §2, with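 “min. […]” for “min.”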"}, "[2]": {"molecular_target": "T2, Neuropeptide S receptor (Homo sapiens) (UniProt Q6W5P4)", "T2 sequence (whole entry)": "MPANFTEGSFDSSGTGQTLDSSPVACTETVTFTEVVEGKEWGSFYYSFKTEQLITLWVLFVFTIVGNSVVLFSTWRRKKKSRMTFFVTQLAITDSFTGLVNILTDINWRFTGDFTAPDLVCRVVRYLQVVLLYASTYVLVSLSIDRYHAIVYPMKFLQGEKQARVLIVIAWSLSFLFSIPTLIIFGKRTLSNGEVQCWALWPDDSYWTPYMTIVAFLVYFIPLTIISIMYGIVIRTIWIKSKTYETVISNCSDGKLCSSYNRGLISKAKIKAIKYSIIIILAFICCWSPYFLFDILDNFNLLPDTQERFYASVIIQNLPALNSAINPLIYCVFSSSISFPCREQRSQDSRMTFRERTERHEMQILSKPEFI", "assay": "as §1, with “Gq-coupled NPSR1b” for “Gi/o-coupled CNR2”, “human U2OS” for “CHOK1”, “neuropeptide S-induced” for “CP55940-induced”, “neuropeptide S” for “CP55940”", "format": "cell-based", "how_it_was_run": "as §2"}, "[3]": {"molecular_target": "C-X-C chemokine receptor type 4 (Homo sapiens) (UniProt P61073)", "sequence (P61073 whole entry)": "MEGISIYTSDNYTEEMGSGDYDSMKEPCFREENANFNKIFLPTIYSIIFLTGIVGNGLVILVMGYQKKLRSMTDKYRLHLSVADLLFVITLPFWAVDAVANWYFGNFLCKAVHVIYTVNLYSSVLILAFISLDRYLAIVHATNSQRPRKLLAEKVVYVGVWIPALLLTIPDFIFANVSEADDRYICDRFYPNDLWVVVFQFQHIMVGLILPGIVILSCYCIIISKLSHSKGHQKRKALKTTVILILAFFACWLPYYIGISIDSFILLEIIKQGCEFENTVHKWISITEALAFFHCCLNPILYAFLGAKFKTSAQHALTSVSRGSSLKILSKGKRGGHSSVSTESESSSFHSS", "assay": "Antagonist activity at human Gi/o-coupled CXCR4 expressed in mouse C2C12 cells assessed as inhibition in CXCL12-induced beta-arrestin 2 recruitment at 20 uM incubated for 30 mins followed by CXCL12 addition and measured after 90 or 180 mins by pathhunter beta-arrestin assay relative to control", "format": "cell-based", "how_it_was_run": "as §2"}, "[4]": {"molecular_target": "T3, Prolactin-releasing peptide receptor (Homo sapiens) (UniProt P49683)", "T3 sequence (whole entry)": "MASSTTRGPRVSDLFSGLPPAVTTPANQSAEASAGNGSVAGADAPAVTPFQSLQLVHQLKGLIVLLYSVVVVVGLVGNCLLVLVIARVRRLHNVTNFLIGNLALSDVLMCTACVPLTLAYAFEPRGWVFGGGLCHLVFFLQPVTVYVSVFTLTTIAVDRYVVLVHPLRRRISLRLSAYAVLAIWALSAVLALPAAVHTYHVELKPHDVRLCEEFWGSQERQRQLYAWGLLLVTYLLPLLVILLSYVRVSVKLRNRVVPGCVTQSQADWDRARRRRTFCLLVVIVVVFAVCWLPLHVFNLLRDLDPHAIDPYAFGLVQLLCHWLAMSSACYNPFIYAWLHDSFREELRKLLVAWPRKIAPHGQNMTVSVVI", "assay": "as §1, with “Gq-coupled PRLHR” for “Gi/o-coupled CNR2”, “prolactin releasing peptide (1 to 31)-induced” for “CP55940-induced”, “prolactin releasing peptide (1 to 31)” for “CP55940”", "format": "cell-based", "how_it_was_run": "as §2"}, "[5]": {"molecular_target": "T4, Glucose-dependent insulinotropic receptor (Homo sapiens) (UniProt Q8TDV5)", "T4 sequence (whole entry)": "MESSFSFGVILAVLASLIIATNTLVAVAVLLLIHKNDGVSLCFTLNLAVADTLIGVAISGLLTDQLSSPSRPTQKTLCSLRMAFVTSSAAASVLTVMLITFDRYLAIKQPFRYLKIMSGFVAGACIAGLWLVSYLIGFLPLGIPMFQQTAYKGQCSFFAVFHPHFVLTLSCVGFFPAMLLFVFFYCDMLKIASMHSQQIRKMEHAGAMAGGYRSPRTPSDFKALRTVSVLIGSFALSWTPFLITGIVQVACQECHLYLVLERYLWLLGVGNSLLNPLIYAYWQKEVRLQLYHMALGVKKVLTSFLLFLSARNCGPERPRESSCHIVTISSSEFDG", "assay": "Antagonist activity at human GPR119 assessed as inhibition in oleoylethanolamide-induced beta-arrestin 2 recruitment at 20 uM incubated for 30 mins followed by oleoylethanolamide addition and measured after 90 or 180 mins by pathhunter beta-arrestin assay relative to control", "how_it_was_run": "as §2"}}, "data": [{"smiles": "CC[C@@]12CCCN3CCc4c([nH]c5ccccc45)[C@]31N(Cc1cn(Cc3ccccc3)nn1)C(=O)C2", "values": [{"measurement": "inhibition", "setting": "Cannabinoid receptor 2", "result": 60, "unit": "%"}, {"measurement": "remaining at 24 h, 0.025 mmol", "setting": "[1]", "result": 92.1, "unit": "%"}, {"measurement": "IC50", "setting": "Orexin receptor type 2", "result": 2260, "unit": "nM"}, {"measurement": "inhibition", "setting": "[2]", "result": 30, "unit": "%"}, {"measurement": "inhibition", "setting": "[3]", "result": 34, "unit": "%"}, {"measurement": "inhibition", "setting": "[4]", "result": 59, "unit": "%"}, {"measurement": "inhibition", "setting": "[5]", "result": 30, "unit": "%"}]}]}
